We go through two compounds from ChEMBL document CHEMBL4680229, “Design, synthesis and bioactivity study of N-salicyloyl tryptamine derivatives as multifunctional agents for the treatment of neuroinflammation” (Eur J Med Chem, 2020).

Molecules are shown by their SMILES. Activity calls are given as the source filed them. The calls are words filed in the database; no cut-off is given here. Bounds are passed on as bounds.

Series [1] concerns C6. Nature of the series: Cytotoxicity against rat C6 cells assessed as reduction in cell viability after 24 hrs by MTT assay. It counts as cell-based. To be noted: C6, 24 h. In outline:
(§1)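 C6 or BV2 cells seeded at 1–5×10^5 per well; after 12 h exposed to 0, 6.25, 12.5, 25, 50 or 100 μM (final, DMSO <0.4%) for 24 h. MTT added for 4 h, dissolved in DMSO, read at 570 nm. IC50 as mean of three independent experiments run in triplicate.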

Series [2] is described as follows: Antioxidant activity assessed as DPPH radical scavenging activity incubated for 30 mins. The series is classed as functional. In outline:
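Compound in ethanol at 2.5–40 μM final, mixed 1:1 with 700 μmol/L ethanolic DPPH; 30 min in the dark at room temperature, absorbance at 515 nm. Serotonin used as standard; EC50 from three independent experiments.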
(In general: Loss of DPPH colour is used to gauge radical scavenging.)

Series [3] is described as follows: Inhibition of LPS-induced NO production in mouse BV-2 cells incubated for 24 hrs by Griess reagent based assay. It counts as functional, cell-based. Conditions: BV-2, 24 h. The method in brief: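 BV2 cells at 5×10^5 cells/mL, LPS 1 μg/mL plus compound at 2.5–40 μM final for 24 h. Supernatant nitrite measured with Griess reagent for 15 min at room temperature in the dark, 540 nm, against a NaNO2 standard curve; IC50 from three repeats.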
For orientation: Griess reagent forms a coloured azo dye with nitrite.

Series [4] can be described thus: Half life in Sprague-Dawley rat at 50 mg/kg, ip up to 24 hrs by LC-MS analysis. It counts as ADME, organism-based. To be noted: in vivo. The method in brief: (§2)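 Male Sprague-Dawley rats, six per group, single 50 mg/kg intraperitoneal dose; parameters derived by non-compartmental analysis using the linear trapezoidal method; mean ± SD, n = 6.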
The nature of series [5]: Cmax in Sprague-Dawley rat at 50 mg/kg, ip up to 24 hrs by LC-MS analysis. It counts as ADME, organism-based. Set-up: route intraperitoneal, dose 50 mg/kg, time <=24. To be noted: in vivo. In outline: as §2
For series [6], the system named is C6. Nature of the series: Antiinflammatory activity against LPS-induced rat C6 cells assessed as decrease in INOS protein expression at 40 uM after 24 hrs by Western blot analysis relative to control. It counts as functional. Set-up: scale not given: the % may be the effect or the level left. In outline:
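C6 cells; LPS 10 μg/mL plus compound at 10, 20 or 40 μM for 24 h. Lysates with RIPA/PMSF, 30 μg protein on 8% SDS-PAGE, iNOS immunoblot and densitometry; at least three independent experiments.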
(In general: In western blotting, separated proteins are transferred to a membrane and probed.)

Series [7] is described as follows: Toxicity in po dose Kunming mouse after 14 days. The series is classed as organism-based. Conditions: in vivo, time 14 day. The method in brief:
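Acute toxicity followed OECD guidelines in ten mice (five male, five female). A single oral dose of 1000 mg/kg was given, with a vehicle control group. Behaviour was observed over 14 days. Mice were then sacrificed for gross and H&E histological examination of heart, liver, kidney and stomach.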

Series [8] relates to BV-2. Nature of the series: Cytotoxicity against mouse BV-2 cells assessed as reduction in cell viability after 24 hrs by MTT assay. The series is classed as cell-based. Conditions: BV-2, 24 h. In outline: as §1
For series [9], the system named is C6. Briefly: Inhibition of LPS-induced TNFalpha production in rat C6 cells after 24 hrs by ELISA. Conditions: dose 10-40 µM. The series is classed as functional, cell-based. The method in brief:
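C6 cells at 5×10^5 cells/mL stimulated with LPS 10 μg/mL; compound at 10, 20 or 40 μM final for 24 h. Supernatant TNF-α measured by sandwich ELISA at 450 nm; at least three independent experiments.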

Series [10] addresses Prostaglandin G/H synthase 2 (Homo sapiens) (UniProt P35354). Nature of the series: Inhibition of human COX2 assessed as reduction in PGF2alpha formation using arachidonic acid as substrate incubated for 10 mins by ELISA.
Series [11] has as its system Mus musculus. Nature of the series: Antiinflammatory activity against LPS-induced hippocampal neuroinflammatory Kunming mouse model assessed as reduction in GFAP level in hippocampus at 50 mg/kg, ip administered bid for 6 days by Western blot analysis. It counts as functional, organism-based. To be noted: time 6.0 day.
Series [12] deals with C6. Nature of the series: Inhibition of LPS-induced NO production in rat C6 cells incubated for 24 hrs by Griess reagent based assay. The series is classed as functional, cell-based. Conditions: C6, 24 h. The method in brief: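 C6 cells at 5×10^5 cells/mL, LPS 10 μg/mL plus compound at 2.5–40 μM final for 24 h. Nitrite measured with Griess reagent at 540 nm against a NaNO2 standard; IC50 from three repeats.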

For series [13], the system named is Mus musculus. Briefly: Antiinflammatory activity against LPS-induced hippocampal neuroinflammatory Kunming mouse model assessed as reduction in iba-1 level in hippocampus at 50 mg/kg, ip administered bid for 6 days by Western blot analysis. The series is classed as functional, organism-based. To be noted: time 6.0 day.
Series [14] deals with BV-2. Briefly: Antiinflammatory activity against LPS-induced mouse BV-2 cells assessed as decrease in COX2 protein expression after 24 hrs by Western blot analysis. It counts as functional, cell-based. Conditions: BV-2, 24 h. In outline:
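BV2 cells in DMEM with 10% FBS; LPS 1 μg/mL plus compound at 10, 20 or 40 μM final for 24 h. Lysates in RIPA with 1 mM PMSF; 30 μg protein on 8% SDS-PAGE and blotted for iNOS and COX-2, GAPDH as reference; ECL detection and densitometry; at least three independent experiments.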

The subject of series [15] is BV-2. Briefly: Inhibition of LPS-induced TNFalpha production in mouse BV-2 cells after 24 hrs by ELISA. The series is classed as functional, cell-based. To be noted: dose 10-40 µM. The method in brief:
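BV2 cells at 5×10^5 cells/mL stimulated with LPS 1 μg/mL; compound at 10, 20 or 40 μM final for 24 h, DMSO in blanks. Supernatant TNF-α and IL-10 measured by sandwich ELISA and PGE2 by competitive ELISA, OD at 450 nm; at least three independent experiments.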

The test system of series [16] is Mus musculus. Nature of the series: Antiinflammatory activity against LPS-induced hippocampal neuroinflammatory Kunming mouse model assessed as reduction in iba-1 level in hippocampus at 50 mg/kg, ip administered bid for 6 days by DAPI staining based microscopic method. It counts as functional, organism-based. Conditions: time 6.0 day.

Prostaglandin G/H synthase 2 (Homo sapiens), sequence (P35354 whole entry, looked up): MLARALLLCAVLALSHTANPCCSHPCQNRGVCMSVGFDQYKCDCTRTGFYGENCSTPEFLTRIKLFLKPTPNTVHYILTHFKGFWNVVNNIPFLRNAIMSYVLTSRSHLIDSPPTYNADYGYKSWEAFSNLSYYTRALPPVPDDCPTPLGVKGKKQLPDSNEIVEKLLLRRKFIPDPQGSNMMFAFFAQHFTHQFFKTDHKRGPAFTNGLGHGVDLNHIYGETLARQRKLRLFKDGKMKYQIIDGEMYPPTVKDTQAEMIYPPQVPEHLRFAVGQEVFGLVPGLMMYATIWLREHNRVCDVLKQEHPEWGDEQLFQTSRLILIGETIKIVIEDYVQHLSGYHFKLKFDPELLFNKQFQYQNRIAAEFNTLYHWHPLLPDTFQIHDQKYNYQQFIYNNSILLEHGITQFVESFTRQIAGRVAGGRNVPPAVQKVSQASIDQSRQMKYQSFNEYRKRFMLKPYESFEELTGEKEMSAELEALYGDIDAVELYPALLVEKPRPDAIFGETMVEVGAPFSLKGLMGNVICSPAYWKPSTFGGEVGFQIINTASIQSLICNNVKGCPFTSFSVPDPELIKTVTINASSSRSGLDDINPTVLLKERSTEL

The IC50 is the point on the concentration scale where inhibition reaches its midpoint. What is called EC50 is the midpoint of the concentration-response curve. Usually half-life stands for the time in which the quantity being followed falls by half. A word on the Cmax: it is the peak of the concentration-time curve. One may read the LD50 as the dose expected to kill half of the subjects tested. Regarding `O=C(NCCc1c[nH]c2ccc(O)cc12)c1ccccc1Nc1ccccc1`, the 50% inhibitory concentration (IC50) in series [1] is over 100 µM; in series [3], 37.2 µM; in [8], over 100 µM; in series [10] it was 0.5 µM; in series [12] it was 6.73 µM. In series [2], the EC50 worked out at 3.82 µM. In [4], this compound gave a half-life of 2.72 h. Also, the maximum concentration (Cmax) in series [5] was determined as 6080 ng/mL. Moreover, the Activity in series [6] stood at 95%. The LD50 at 336 h in series [7] was over 1000 mg/kg. Also, in series [9], the inhibition entry is “Dose-dependent effect”. Besides, the outcome in series [11] was Active.

For `Cc1ccc(C(=O)NCCc2c[nH]c3ccccc23)c(O)c1`, the outcome in [13], in [11] and in series [16] was Active. Also, the half-inhibitory concentration (IC50) was over 100 µM in series [1]; over 40 µM in [14]; 4.94 µM in series [3]; over 100 µM in series [8]; 4.16 µM in series [10]; 7.48 µM in series [12]. Moreover, the EC50 in [2] is 25.2 µM. In [4], this compound showed a half-life of 13.9 h. Besides, the highest concentration (Cmax) in [5] was determined as 2100 ng/mL. In series [6], the Activity was determined as 29%. This compound yielded a median lethal dose (LD50) at 336 h in series [7] of over 1000 mg/kg. For the same compound, the inhibition result in series [9] and in series [15] was “Dose-dependent effect” throughout.
